# MEX-5 binding: C. elegans MEX-5 TCR-2 RNA binding activity | activity score (negative = inhibition of binding), % at 10 µM | 0.38% of 300,000 active | MEX-5/FITC-TCR2 RNA binding, fluorescence polarization; hits give low values | Q9XUB2 | AID 1832;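 active = inhibition past about -25% in most replicates, and total fluorescence under double the plate's negative control median, limit read from the data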;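 also: 0% = DMSO and -100% = 5 µM competing unlabeled TCR2 RNA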
# EBV gp42 inh: blocks Epstein-Barr virus glycoprotein 42 binding | Q1HVG2 | Fluorescence polarization binding assay, mP read-out | inhibition, % (tested at 21.74 µM) | 0.42% of 220,000 active | AID 1085; in the data active = inhibition above about 50%
# Target sequence (Q1HVG2 whole entry, looked up): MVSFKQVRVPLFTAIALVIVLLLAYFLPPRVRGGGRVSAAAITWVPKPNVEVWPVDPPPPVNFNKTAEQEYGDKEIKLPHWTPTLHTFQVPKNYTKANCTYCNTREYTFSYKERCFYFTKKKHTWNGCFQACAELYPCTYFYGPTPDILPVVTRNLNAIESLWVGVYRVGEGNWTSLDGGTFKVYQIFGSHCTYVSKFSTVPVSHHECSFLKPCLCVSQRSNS
# NS3 helicase inh: inhibitors of Hepatitis C virus NS3 helicase; NS3 helicase DNA unwinding, Cy5 molecular beacon fluorescence; inhibition, % at 10.9 µM; 0.56% of 290,000 active; AID 1800;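 active = inhibition above the mean of all tested compounds plus 3 SD, set per campaign, cut at about 35% in these data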;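 also: 0% = DMSO wells and 100% = thioflavine S control wells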
#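 System: NS3 helicase fragment of HCV / Schedule: 1 h at 25 °C / Control set: DMSO alone as 0% and 110 µM thioflavine S as 100% / Reagent: Cy5/quencher beacon DNA duplex and ATP to start / Technique: Cy5 fluorescence / Replication: singlicate / Evaluation: % inhibition of end-to-start signal ratio versus controls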
# EBNA-1 inhibitor: blocks EBNA-1 binding to DNA. EBNA-1 DNA binding, fluorescence polarization. inhibition, % at 14.8 µM. 0.34% of 300,000 active; in the data active = inhibition above about 28%
# HCV core dimer: HCV core protein dimerization inhibition | TR-FRET GST/Flag-core106 dimerization, 1536-well | inhibition, % at 5 µM | 0.33% of 300,000 active;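 active = inhibition above the mean of all tested compounds plus 3 SD, set per screening campaign, cut at about 45% in these data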
#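 Material: Tagged HCV core106 pair (GST and Flag) | Amount: GST-core106 13.5 nM, Flag-core106 17 nM | Medium: KF-containing HEPES buffer, pH 7.45, DTT, CHAPS, BSA | Reagent: Eu donor and XL665 acceptor anti-tag antibodies | Schedule: 4 h at 22.5 °C | Technique: Time-resolved FRET, ex 340 nm, em 617 and 671 nm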
# ZTA counter: counter-screen for EBNA-1 inhibitors: inhibitors of Epstein-Barr virus ZTA | ZTA-DNA binding, fluorescence polarization | inhibition, % at 11 µM | 0.15% of 320,000 active | AID 2234; in the data active = inhibition above about 33%
# Target sequence (P03206 whole entry, looked up): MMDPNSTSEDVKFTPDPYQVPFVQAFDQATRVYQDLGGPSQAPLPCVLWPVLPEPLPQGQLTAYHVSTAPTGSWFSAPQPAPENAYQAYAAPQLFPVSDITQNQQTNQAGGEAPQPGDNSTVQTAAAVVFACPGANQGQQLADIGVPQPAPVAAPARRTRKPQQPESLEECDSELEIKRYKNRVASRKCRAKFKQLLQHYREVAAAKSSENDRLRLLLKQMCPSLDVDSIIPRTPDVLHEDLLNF
# An asterisk follows results filed as active; ? = inconclusive; nt = no result given. The list is not random: actives were taken first. Their share in the collection is about 1.7%.
SMILES,MEX-5 binding,EBV gp42 inh,NS3 helicase inh,EBNA-1 inhibitor,HCV core dimer,ZTA counter
CC1Cc2ccccc2N1C(=O)CN1CCC(n2nnc3cc(C(F)(F)F)ccc32)CC1 (stereo unspecified),2,100*,-7,7,5,-2
Cc1ccc(C)n1-c1cccc(C(=O)O)c1,-93*,17,nt,27,-82,78*
N=c1c(S(=O)(=O)c2ccccc2)cc2c(=O)n3ccccc3nc2n1Cc1cccnc1,-42*,nt,nt,-8,2,-6
Cc1cccc(-c2cc3c(N=O)c4ccccc4c-3n[nH]2)c1,0,-1,-3,30*,3,-6
O=C(Cn1c(=O)n(Cc2ccco2)c(=O)c2c3c(sc21)CCCCC3)Nc1ccccc1,1,-1,14,-8,56*,10
COC(=O)c1ccc(C2/C(=C(\O)c3ccc4c(c3)OCCO4)C(=O)C(=O)N2c2nnc(C)s2)cc1 (stereo unspecified),-1,nt,13,-1,-3,12
COc1cccc(C(=O)NN2CC(O)=C(c3nc(C)cs3)C2=N)c1,2,-13,-4,1,-6,4
O=C(NCc1ccccc1Cl)C1=CC=CN2CCS(=O)(=O)N=C12,nt,nt,nt,nt,nt,7
CCC(C)(C)NC(=O)C(c1cccn1C)N(C(=O)Cn1nnc2ccccc21)c1ccc(F)cc1 (stereo unspecified),-1,-9,-19,20,4,-1
COc1ccc(/C=C/C(=O)NCC(=O)N/N=C/c2cc(Br)ccc2OCc2ccccc2)cc1,1,-3,-3,-1,49*,-6
O=C(CNS(=O)(=O)c1ccc(F)cc1)N1CCCC1,-1,nt,nt,3,-2,-1
CN(C)c1ccc(C(CNC(=O)c2ccco2)N2CCCC2)cc1 (stereo unspecified),-4,nt,-5,2,-7,7
COc1ccc([C@@H]2[C@@H]3C(=O)N(C(C)(C)C)C(=O)[C@@H]3[C@]3(Cc4ccc(Cl)cc4)C(=O)N(c4cccc(F)c4)C(=O)N23)cc1,nt,nt,nt,-12,15,-21
COc1ccc(C2=CC(c3ccc(Cl)cc3)n3cnnc3N2)cc1OC (stereo unspecified),-11,55*,-3,-3,-1,-14
COc1cc(/C(C)=N/NC(=O)c2nnn(-c3nonc3N)c2-c2cccs2)ccc1O,-1,nt,-2,1,-57,-14
COc1ccc(C2=NN(C(=O)CSc3nc(=O)n4cc(C)ccc4n3)C(c3ccc(C)cc3)C2)cc1 (stereo unspecified),1,nt,nt,2,31,2
Cc1ccc(N2C(=O)C3C(C(=O)c4ccccc4)=NN(c4ccccc4)C3C2=O)cc1 (stereo unspecified),?,53*,4,6,18,0
CCc1cc(C(=O)Nc2ccc(S(=O)(=O)NC3=NCCCCC3)cc2)sc1C,0,nt,nt,0,42,-10
CC(C)(C)c1nn(-c2ccccc2)c2[nH]c(=O)c(CNCc3ccco3)cc12,-27*,-18,30,8,9,-4
O=C(CSc1nc2ccccc2n1CCc1ccccc1)c1ccc(O)c(O)c1,nt,72*,16,nt,nt,nt
CN(Cc1nc2ccccc2c(=O)[nH]1)C(=O)c1cc(C2CC2)nn1-c1ccccc1,nt,nt,nt,nt,nt,-13
CCOC(=O)C1=C(O)/C(=C/c2cn(CC(=O)N3CCCC3)c3ccccc23)SC1=Nc1ccccc1,-47*,-7,-2,nt,nt,nt
COc1ccc(C2C=C(c3ccc(Br)cc3)Nc3nc(N4C(=O)CCC4=O)nn32)cc1 (stereo unspecified),-28*,68*,4,11,11,-2
O=C(NCCOc1ccccc1Cl)c1cccc2c1C(=O)c1ccc(Cl)cc1S2(=O)=O,nt,nt,nt,nt,nt,-21
Cc1ccc(NCc2nnc(SCC(=O)c3ccccc3)n2Cc2ccco2)c(C)c1,-1,11,11,3,64*,-8
SMILES,MEX-5 binding,EBV gp42 inh,NS3 helicase inh,EBNA-1 inhibitor,HCV core dimer,ZTA counter
Cc1ccc(Nc2nnc(SCn3nnc4ccccc4c3=O)s2)cc1,2,5,-2,-2,13,-8
Cc1ccc(-c2cc(C(=O)NC3=NCCS3)c3cc(Br)ccc3n2)o1,-3,-15,19,0,51*,2
Cc1cccc(NC(=O)C(Cc2ccccc2)n2cccc2)c1 (stereo unspecified),0,-6,-8,0,-1,-5
CCCCn1nc(C(=O)NCC(c2cccs2)N2CCOCC2)c2ccccc2c1=O (stereo unspecified),nt,nt,nt,nt,nt,15
Cc1ccc(NC(=O)CN2C(=O)S/C(=C\c3cc(C)n(C)c3C)C2=O)cc1,-3,-30,11,-1,3,4
CCn1c(O)c(C=Nc2ccccc2)sc1=S,-3,0,16,8,-5,6
Cc1nc(-c2ccc(Cl)cc2)sc1C1(C)CC(c2cccc(F)c2)=NO1 (stereo unspecified),3,-17,nt,-4,-9,11
COc1cc(CNc2ccc(N3CCCC3)cc2)ccc1OCc1ccccc1F,nt,10,7,65*,-1,79*
CCCCNC(=O)/C(C#N)=C/c1ccc(-c2ccc(S(=O)(=O)N3CCOCC3)cc2)o1,-10,-23,5,-9,11,44*
C=CCN1C(=O)/C(=C2/Sc3ccccc3N2CC)SC1=S,-30*,nt,2,-6,-9,3
Cc1cc(C)n(CCC(=O)N2CCCC(N3CCN(c4cccc(Cl)c4)CC3)C2)n1 (stereo unspecified),2,nt,1,-4,-11,-17
Cc1ccc2c(c1)N(CC(=O)N1CCCCC1)C(=O)C(C)O2 (stereo unspecified),-1,nt,-1,11,0,2
O=C(Cn1c(=O)n(Cc2ccco2)c(=O)c2c3c(sc21)CCCCC3)c1ccccc1,-1,15,26,25,72*,1
Cc1c2ccccc2nc2c(F)c(N(C)C)c(F)c(F)c12,-5,197*,23,1,1,-4
COC(=O)CSc1ncnc2c1sc1nc(N3CCOCC3)c3c(c12)CCCC3,-2,-8,-2,-10,31,1
C/C(=N\NC(=O)c1cc(O)ccc1O)c1cccc(NC(=O)c2cccc(Cl)c2)c1,2,nt,24,5,-7,-4
N#CC1=C(N)C(C#N)(C#N)C(c2cccnc2)C2CCCC=C12 (stereo unspecified),-26*,49,-3,0,4,8
COc1ccc(S(=O)(=O)N2CCOCC2)cc1NC(=O)c1cccc(-n2cccc2)c1,4,nt,nt,8,65*,-7
O=C(Nc1cccc(-c2nc3ccccc3s2)c1)C1=COCCO1,0,-7,-1,-4,-6,-14
Cc1cc(C)c(Nc2cc(S(=O)(=O)O)c(N)c3c2C(=O)c2ccccc2C3=O)c(C)c1,nt,31,24,51*,-13,52*
COc1cccc(NC(=O)c2cc(-c3ccc(C)o3)nc3ccccc23)c1,0,nt,28,2,48*,-2
Cc1ccc([N+](=O)[O-])cc1N=Nc1c(-c2ccc([N+](=O)[O-])cc2)[nH]n(C(N)=S)c1=O,1,107*,1,nt,nt,nt
N=C1/C(=C\c2ccc(SCc3ccccc3)o2)C(=O)N=C2SC(CC(=O)N3CCOCC3)=NN12,-30*,-30,6,1,8,-17
COc1ccc(/C=N\NS(=O)(=O)c2ccc(Cl)cc2)cc1COc1ccccc1[N+](=O)[O-],-1,5,1,11,47*,-5
Cc1ccc(CN2C(=O)C3CCCN3c3ncccc32)cc1 (stereo unspecified),0,nt,-12,13,9,0

# Screens from PubChem BioAssay.
